Hit rate of the full screen: of about 130,000 compounds, about 1,000 (0.77%) were called active. Another 1% or so got no clear call; they are omitted.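 Rule for the calls: active = activation at 2 µM above a set limit, confirmed on inspection of the cell images; inconclusive = above the set limit but not confirmed on image inspection; inactive = the rest.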 The sample as a whole holds a higher share of actives than the screen did.

The assay is described as follows: activators of insulin promoter-driven GFP, primary screen, imaging, TRM-6 cells, eGFP reporter, cell count (AID 1296).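 For activation: share of cells whose green reporter signal exceeds an intensity cutoff.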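 For normalized cell count: cells counted after 48 h compound exposure.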 The following applies: at 2 µM; activation: stronger effect = higher value, plate-scaled: unstimulated 0, stimulated control 100; normalized cell count: measured here: cell count (toxicity). The method, boiled down: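 System – human fetal islet-derived TRM-6 cells with tamoxifen-inducible insulin promoter–eGFP reporter · Amount – 1,000 cells per well · Schedule – overnight tamoxifen, then two-day compound incubation at 37 °C · Detection – high-content imaging of fixed cells with Hoechst nuclear stain · Read-out – percent cells above green-intensity threshold, converted to percent activation versus plate controls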
Consider `COc1ccc(N2CCN(C(=O)COc3ccc4c(C)cc(=O)oc4c3)CC2)cc1`, for which the activation is -8.33% (inactive) and the normalized cell count amounted to 132%.
The corresponding values for `N#C/C(=C/c1ccc(N2CCCCC2)o1)C(=O)NCCc1c[nH]c2ccccc12` are 257% (active) and 92.9%.
The corresponding values for `CC(=O)NCCC(=O)Nc1nc(C)c(Cc2ccc3c(c2)OCO3)s1` are 0% (inactive) and 42.1%.
Regarding `COC(=O)c1cc(C(=O)CSc2nc(C)cc(C)n2)ccc1O`, the activation is -5.56% (inactive) and the normalized cell count was determined as 111%.
As for `O=C(COc1ccccc1)N1CCc2ccccc2C1`, the activation is 3.45% (inactive) and the normalized cell count stood at 131%.
Take `CCOC(=O)NN1C(=O)c2ccccc2NC1c1ccccc1O` (stereo not drawn): the activation was 2.78% (inactive) and the normalized cell count amounted to 107%.
Taken in the same sequence, the figures for `C/C(=N\NC(=O)c1ccc(NS(=O)(=O)c2cccs2)cc1)c1ccc2ccccc2c1` were 157% (inactive) and 72.7%.
As to `CC(CNC(=O)c1ccc(N)cc1)NC(=O)c1ccc(N)cc1` (stereo not drawn), the activation was 2.33% (inactive) and the normalized cell count was found to be 108%.
In the case of `COC(=O)c1ccccc1NC(=S)NC(=O)c1ccccc1F`, the activation was 0% (inactive) and the normalized cell count came out at 112%.
For `Cc1cccc2cc(CN(Cc3cccs3)C(=S)NCc3ccco3)c(=O)[nH]c12`, the activation was -7.94% (inactive) and the normalized cell count was 94.8%.
Regarding `Cc1cccc(CSc2nnc(Cn3c(=O)sc4ccccc43)n2C)c1`, the activation was -50% (inactive) and the normalized cell count came out at 79.6%.
The corresponding values for `COc1cccc(NC(=O)CN(C)C(C)C(=O)Nc2ccc(C#N)cc2)c1` (stereo not drawn) are 8.11% (inactive) and 96.1%.
Taken in the same sequence, the figures for `O=C(CN1C(=O)NC2(CCCCCC2)C1=O)NC1CC1` were 542% (active) and 78.5%.
Taken in the same sequence, the figures for `Cc1onc(C(=O)NN)c1C(=O)N1CCN(C(c2ccccc2)c2ccccc2)CC1` were -81.8% (inactive) and 29.3%.
Take `COC(=O)c1ccc(CSc2ccccc2C)o1`: the activation is 230% (active) and the normalized cell count turned out to be 122%.
Regarding `Cc1nnc(SCc2cccc(Cl)c2)n(N)c1=O`, the activation was 508% (active) and the normalized cell count stood at 36.8%.
Taken in the same sequence, the figures for `C=CCN(c1ccc(C(=O)Nc2cc(C)cc(C)c2)cc1)S(C)(=O)=O` were 8.11% (inactive) and 119%.
As to `Cc1ccc(/C=C(\C#N)C(=O)Nc2cccc3ncccc23)o1`, the activation was 2.7% (inactive) and the normalized cell count came to 106%.
Turning to `COc1cc(/C=N/NC(=O)c2cc(C)n(-c3ccc(F)cc3)c2C)cc(OC)c1O`, the activation was 129% (inactive) and the normalized cell count came to 121%.
With `COC(=O)c1ccc(Cc2ccccc2)o1`, the activation is -92.9% (inactive) and the normalized cell count is 83.1%.
Regarding `O=C(NC1CCCC1)C(NS(=O)(=O)c1ccc(Br)s1)c1ccccc1` (stereo not drawn), the activation was 107% (inactive) and the normalized cell count worked out at 72.4%.
Taken in the same sequence, the figures for `Cc1cccc(C(=O)N2CCCN(C(=O)c3cccc(C)c3)CC2)c1` were 3.23% (inactive) and 110%.
Turning to `Cc1ccc(S(=O)(=O)c2ccc(Cl)cc2)cc1S(=O)(=O)NC(C(=O)O)C(C)C` (stereo not drawn), the activation is 3.85% (inactive) and the normalized cell count came out at 127%.
In the case of `O=C(CSCc1ccc([N+](=O)[O-])cc1)Nc1cccc(C(=O)Nc2ccccc2C(=O)O)c1`, the activation is 8.33% (inactive) and the normalized cell count came to 107%.
Regarding `Cc1nc2ccc(C(=O)N3CCSCC3)cc2s1`, the activation was 6.06% (inactive) and the normalized cell count was found to be 60.2%.
For `O=C(NNc1ncnc2c1cnn2-c1ccccc1)c1ccco1`, the activation was 500% (active) and the normalized cell count stood at 142%.
For the molecule `O=C(Nc1cccc(Cl)c1)Nc1nnc(-c2ccccc2)o1`, the activation is 4.65% (inactive) and the normalized cell count is 60.8%.
`Cn1nc(-c2ccc(N3CCOCC3)c(NC(=O)c3ccccc3)c2)c2ccccc2c1=O`: the activation was 0% (inactive) and the normalized cell count is 95.6%.
Consider `COc1ccc(OCC(=O)N2CCN(C(=O)COc3ccccc3)CC2)cc1`, for which the activation is 411% (active) and the normalized cell count came to 70.2%.
Consider `Cc1ccc2c(Cl)c(C(=O)NCCCn3ccnc3)sc2c1`, for which the activation was 352% (inactive) and the normalized cell count worked out at 42%.
`CC(C)C[C@@H](N)c1nnc(SCC(=O)c2ccc(Cl)cc2)o1`: the activation was 533% (active) and the normalized cell count was found to be 62.6%.
Consider `CC1(C)CC(=O)c2cnc3nc4ccccc4n3c2C1`, for which the activation was -76.2% (inactive) and the normalized cell count worked out at 56.3%.
On to `Cc1nn(-c2ccccn2)c2c1C(c1ccncc1)C1=C(CC(C)(C)CC1=O)N2` (stereo not drawn), for which the activation was -6.9% (inactive) and the normalized cell count was 120%.
The corresponding values for `CCNC(=S)N(CCc1c(C)[nH]c2ccc(C)cc12)Cc1ccco1` are 340% (active) and 55.7%.
In the case of `CC1Cc2ccccc2N1C(=O)CSc1nc2ccccc2o1` (stereo not drawn), the activation is 7.14% (inactive) and the normalized cell count stood at 87.7%.
The corresponding values for `C=CCn1c(CCc2ccc(OC(C)C)cc2)n[nH]c1=S` are 0% (inactive) and 117%.
For the molecule `O=C(Nc1ccccc1F)c1ccc(Cn2cc(Br)cn2)cc1`, the activation was 0% (inactive) and the normalized cell count turned out to be 118%.
Regarding `CC(O)c1nc2ccccc2n1Cc1ccc([N+](=O)[O-])cc1` (stereo not drawn), the activation was -2.94% (inactive) and the normalized cell count stood at 149%.
On to `Cc1nc(CC(=O)NNS(=O)(=O)c2ccc(F)c(Cl)c2)cs1`, for which the activation is -7.69% (inactive) and the normalized cell count came to 104%.
The corresponding values for `COc1ccc(S(=O)(=O)N2CCC(C(=O)N3CCc4ccccc4C3)CC2)cc1OC` are 8.7% (inactive) and 157%.
Take `CN(C)c1ccc(/C=C2\NC(=S)N(Cc3ccccc3)C2=O)cc1`: the activation is 170% [may fluoresce] (active) and the normalized cell count worked out at 95.4%.
For the molecule `Cc1cs/c(=N\N=C\c2ccc(O)cc2)n1Cc1ccco1`, the activation was -7.69% (inactive) and the normalized cell count stood at 109%.
For `O=C(NCN1CCN(CCO)CC1)c1cnccn1`, the activation was 6.67% (inactive) and the normalized cell count was 83.1%.
Taken in the same sequence, the figures for `COc1cc(NC(=O)Nc2ccc(C)cc2)cc([N+](=O)[O-])c1` were -6.45% (inactive) and 133%.

(Values after PubChem BioAssay AID1296 (Columbia University Molecular Screening Center, 2008).)
